Key:
[1] = test system: Human immunodeficiency virus; assay: Antiviral activity against HIV NL4.3 harboring renilla luciferase infected in human MT2 cells pretreated for 2 hrs followed by viral infection measured after 48 to 96 hrs post infection by luciferase reporter gene assay; format: functional, organism-based; details: Human immunodeficiency virus 1, NL4.3, MT2
Method in brief: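 Recombinant NL4.3-Ren virus assay in MT-2 cells. EC50 is given in μM unless stated otherwise.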

[2] = Cytotoxicity against human MT2 cells by Celltiter-Glo assay; format: cell-based
[3] = Selectivity index, ratio of CC50 for human MT2 cells to EC50 for HIV NL4.3 harboring renilla luciferase infected in human MT2 cells; format: toxicity, cell-based; details: read-out: Ratio CC50/EC50
Method in brief: (§1)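 Selectivity index is CC50 divided by EC50: Vero CC50 over CHIKV EC50, or MT-2 CC50 over NL4.3-Ren EC50 (HIV). Inputs are in μM unless stated otherwise.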

Chikungunya virus = assay: Antiviral activity against Chikungunya virus Indian ocean strain 899 infected in African green monkey Vero cells assessed as reduction in virus-induced cytopathic effect by MTS assay; format: functional, organism-based; details: Indian ocean 899, Vero
[4] = Cytotoxicity against African green monkey Vero cells assessed as morphological changes by microscopic method; format: cell-based; details: chlorocebus sabaeus
[5] = Selectivity index, ratio of CC50 for African green monkey Vero cells to EC50 for Chikungunya virus Indian ocean strain 899 infected in African green monkey Vero cells; format: toxicity; details: read-out: Ratio CC50/EC50; method in brief: as §1

Structure (SMILES)	EC50 [1]	CC50 [2]	selectivity ratio [3]	EC50 (Chikungunya virus)	CC50 [4]	selectivity ratio [5]
C/C=C(\C)C(=O)O[C@@H]1[C@@H](C)[C@]2(O)[C@@H]3C=C(C)C(=O)[C@@H]3CC(CO)=C[C@H]2[C@@H]2C(C)(C)[C@]12OC(=O)C(C)C	4.19 µM	> 50 µM	> 12	17 µM	116 µM	7
C/C=C(\C)C(=O)O[C@@H]1[C@@H](C)[C@]2(O)[C@@H]3C=C(C)C(=O)[C@H]3CC(CO)=C[C@H]2[C@@H]2C(C)(C)[C@]12OC(=O)C(C)C	0.013 µM	> 50 µM	> 3920	1 µM	20 µM	25
C/C=C(\C)C(=O)O[C@@H]1[C@@H](C)[C@]2(O)[C@@H]3C=C(C)C(=O)[C@H]3CC(C)=C[C@H]2[C@@H]2C(C)(C)[C@]12OC(=O)C(C)C	–	> 50 µM	–	–	154 µM	–
C=C1[C@H](OC(C)=O)[C@@H](OC(C)=O)[C@@H](OC(C)=O)C(C)(C)/C=C/[C@@H](C)C(=O)[C@@]2(OC(C)=O)C[C@@](C)(OC(C)=O)[C@H](OC(C)=O)[C@@H]2[C@H]1OC(C)=O	–	–	–	13.8 µM	> 144 µM	> 10
CC(=O)O[C@@H]1[C@@H](C)[C@]2(O)[C@@H]3C=C(C)C(=O)[C@H]3CC(CO)=C[C@H]2[C@@H]2C(C)(C)[C@]12OC(=O)C(C)C	0.054 µM	> 50 µM	> 919	0.44 µM	172 µM	390
C=C1[C@H](OC(C)=O)[C@@H](O)[C@@H](OC(C)=O)C(C)(C)/C=C/[C@@H](C)C(=O)[C@@]2(OC(C)=O)C[C@@](C)(OC(C)=O)[C@H](OC(C)=O)[C@@H]2[C@H]1OC(C)=O	–	–	–	> 153 µM	–	–
CCCCCCCCCCCCCC(=O)O[C@@H]1[C@@H](C)[C@@]2(O)[C@@H](C=C(CO)C[C@]3(O)C(=O)C(C)=C[C@@H]23)[C@@H]2C(C)(C)[C@]12OC(C)=O [PHORBOL MYRISTATE ACETATE]	–	–	–	–	–	1960
CC(=O)O[C@@]12C[C@@H](C)[C@@]3(O)[C@@H](C=C(CO)C[C@]4(O)C(=O)C(C)=C[C@@H]34)[C@@H]1C2(C)C [PROSTRATIN]	0.226 µM	> 50 µM	> 22	–	–	30

Reference: ChEMBL document CHEMBL4130446, “Environmentally Friendly Procedure Based on Supercritical Fluid Chromatography and Tandem Mass Spectrometry Molecular Networking for the Discovery of Potent Antiviral Compounds from Euphorbia semiperfoliata” (J Nat Prod, 2017)
